# Published values gathered from unrelated publications.
# Lines come from different studies, so protocols differ.
# Target: Muscarinic acetylcholine receptor M2 (CHRM2, Homo sapiens, UniProt P08172)
# Concentration: 10 µM
# Residues used in one study (P08172 1-466): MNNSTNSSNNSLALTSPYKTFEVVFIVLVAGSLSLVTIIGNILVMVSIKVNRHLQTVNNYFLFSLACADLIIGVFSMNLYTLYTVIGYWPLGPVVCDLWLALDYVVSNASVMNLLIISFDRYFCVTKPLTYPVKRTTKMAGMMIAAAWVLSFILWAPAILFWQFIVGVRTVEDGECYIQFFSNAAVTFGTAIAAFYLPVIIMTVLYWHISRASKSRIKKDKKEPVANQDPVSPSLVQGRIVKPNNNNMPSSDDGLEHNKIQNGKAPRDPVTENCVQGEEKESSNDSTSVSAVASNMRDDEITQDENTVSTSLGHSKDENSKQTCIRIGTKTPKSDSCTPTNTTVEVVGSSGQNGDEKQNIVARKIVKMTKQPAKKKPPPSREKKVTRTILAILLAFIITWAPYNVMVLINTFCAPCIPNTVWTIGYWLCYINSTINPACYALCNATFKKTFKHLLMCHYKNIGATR
Structure (SMILES),read-out,method,inhibition [%]
CCN(CC)c1ccc(C2Nc3ccc(C(=O)c4ccccc4)cc3NC3=C2C(=O)CC(C)(C)C3)cc1 (centres unmarked),ligand displacement,radioligand,-1
Ic1cccc2cnccc12,ligand displacement,radioligand,0
O=C(c1ccc(Cl)cc1)N(Cc1ccccc1)C1CCCCC1,cell-free assay,,38.2
CCN(Cc1ccccc1C(F)(F)F)C(=O)C1CCN(S(=O)(=O)c2ccc3[nH]ncc3c2)CC1,ligand displacement,radioligand,1
O=C(Nc1ccc(S(=O)(=O)N2CCC(Cl)CC2)cc1)c1ccc([N+](=O)[O-])o1,ligand displacement,radioligand,10
COc1cc(NC(C)=O)c(Cl)cc1C(=O)Nc1nccs1,cell-free assay,,-25.3
O=C1N=C(N2CCCCN2)S/C1=C\c1ccc(F)cc1O,ligand displacement,radioligand,< 10
CCCNc1nc2ccccc2n1Cc1ccc(Cl)cc1,ligand displacement,,13.7
O=C(NNS(=O)(=O)c1ccccc1F)c1cc(F)cc(-c2ccccn2)c1,cell-free assay,,15.9
N#Cc1cc(Cn2c(N3CCCC3)nc3ccccc32)ccc1F,ligand displacement,,7.75
CC1CCN(c2ccnc(NCc3cn(C)cn3)n2)CC1,ligand displacement,,7.21
